Shown are actives, neighbours in structure and some others; about 3.8% of the full set was active somewhere.
Beta apoptosis: inhibitors of cytokine-induced beta cell apoptosis, primary screen, luminescence; INS-1E cytokine-induced death, ATP luminescence, 48 h; percent of positive-control rescue, neutral wells zero; protection from apoptosis, % (concentration not given with the values); actives 0.8% (n = 300,000); AID 435005, 2010;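 active = Every replicate reaches about 75%, or at least half do and their mean reaches it too, limit read from the data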;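 note: higher means more ATP so stronger rescue from cytokine killing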
MC4R ag barr: MC4R agonists recruiting beta-arrestin, primary screen, cell-based, luminescence, agonist arm of biased-ligand search. Melanocortin receptor 4 (Homo sapiens), P32245. U2OS MC4R beta-arrestin complementation; percent of melanotan II response, DMSO zero. activation, % at 8.9 µM. actives 0.98% (n = 360,000);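 active = activation above a per-plate cutoff, the mean activation of sample wells on that plate plus 3 SD, cut at about 8% in these data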
Target sequence (P32245 whole entry, looked up): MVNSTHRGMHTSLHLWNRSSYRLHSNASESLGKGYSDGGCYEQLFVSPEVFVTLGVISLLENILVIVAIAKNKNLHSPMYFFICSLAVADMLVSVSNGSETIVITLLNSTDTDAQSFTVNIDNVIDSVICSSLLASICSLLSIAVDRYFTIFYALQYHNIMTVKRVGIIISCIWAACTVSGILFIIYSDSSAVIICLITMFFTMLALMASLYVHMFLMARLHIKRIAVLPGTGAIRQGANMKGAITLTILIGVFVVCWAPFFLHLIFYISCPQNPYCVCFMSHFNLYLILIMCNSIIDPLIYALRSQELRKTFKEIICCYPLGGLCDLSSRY
TMEM16A act: TMEM16A chloride channel activators or potentiators, primary screen, cell-based, HTS. Anoctamin-1 (Mus musculus), Q8BHY3. HEK293 TMEM16A/YFP-H148Q/I152L, iodide quench fluorescence; active compounds read low. B-score at 10 µM. actives 0.3% (n = 340,000). AID 623877, 2012;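 active = fluorescence-ratio B-score plate-corrected deviation score at least 3 library SD below zero, with starting fluorescence score within 5 deviations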;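 note: channel opened by trigger with iodide after compound preincubation; score built on the fluorescence ratio of max minus min over baseline; more negative score means more quench and so TMEM16A activation or potentiation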
MC4R antag cAMP: MC4R antagonists of cAMP signaling, primary screen, cell-based, TR-FRET, antagonist arm of biased-ligand search; Melanocortin receptor 4 (Homo sapiens), P32245; MC4R-expressing cells, MTII-stimulated cAMP, LANCE TR-FRET; inhibition, % at 6.5 µM; actives 0.48% (n = 360,000);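 active = inhibition above its plate's cutoff, the mean of tested wells on that plate plus 3 SD, cut at about 29% in these data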
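Material: human MC4R-expressing U2OS cells. Probe or stimulus: Melanotan II challenge. Dosing: 6.5 µM single dose. Times: 30-min compound, 1-h challenge, 1-h detection, room temperature. Technique: TR-FRET with Eu-cAMP and labeled anti-cAMP, 671 nm. Replication: singlicate.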
TMEM16A inh: TMEM16A chloride channel inhibitors, primary screen, cell-based, HTS; Anoctamin-1 (Mus musculus), Q8BHY3; HEK293 TMEM16A/YFP iodide influx fluorescence, ionomycin; normalized B-score (activity score, 25-100; higher = stronger inhibition) at 10 µM; actives 1.2% (n = 310,000);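 active = ratio plate-corrected score three or more library SD toward inhibition, starting fluorescence score within five deviations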;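 note: score derived from kinetic fluorescence span divided by baseline fluorescence per well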
CSC inhib: cancer stem cell viability inhibitors, primary screen, luminescence. AID 2717, 2010. cancer stem cell-like cells viability. inhibition, % at 7.5 µM. actives 1.1% (n = 300,000); in the data active = inhibition above about 75%; tested in HMLE shEcad cells
MC4R barr conf: MC4R beta-arrestin agonists, retest, confirmation, cell-based, luminescence, U2OS | shares compounds with MC4R ag barr | U2OS MC4R beta-arrestin recruitment; scaled DMSO 0%, Melanotan II 100% | activation, % at 8.9 µM | actives 31% (n = 2,400) | AID 602192, 2012;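 active = mean activation across replicates above the hit cutoff set in the earlier primary screen, cut at about 8% in these data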
MOR-DOR barr ag: agonists of MOR-DOR heterodimerization, counter-screen for MC4R biased agonist project, cell-based, luminescence. shares compounds with MC4R ag barr. U2OS PathHunter beta-arrestin, beta-gal luminescence; percent of deltorphin B response, DMSO zero. activation, % at 9.2 µM. actives 5.8% (n = 2,400). AID 602194, 2012;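 active = mean activation across replicates exceeds the hit threshold derived in the earlier primary screen, cut at about 18% in these data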
Large screens that a line does not name were inactive (follow-up assays come after a bar, where shown); ! = a repeat was not active.

CCC1=C(c2ccc(C)cc2)S(=O)(=O)N=C1N1CCC(C(=O)NCCCN2CCCCC2C)CC1 (centres undefined)	none
O=c1[nH]c(SCc2ccc(F)cc2Cl)nc2ccccc12	MC4R ag barr 10 | MC4R barr conf inactive | MOR-DOR barr ag inactive
COc1cccc(-c2nnc(NC(=O)c3ccc(S(=O)(=O)N4CCOCC4)cc3)o2)c1	none
O=C(CSc1cc(Cl)ccc1Cl)NC1CCCc2ccccc21 (centres undefined)	MC4R ag barr 13 | MC4R barr conf inactive | MOR-DOR barr ag inactive
CC1(C(=O)NS(=O)(=O)c2ccc3ccccc3c2)CCN1C(=O)Cc1ccc(Cl)cc1Cl (centres undefined)	none (no result: Beta apoptosis, TMEM16A act, TMEM16A inh, CSC inhib)
CN1CCN(Cc2nc3ccccc3c(=O)n2Cc2nc(-c3ccc4ccccc4c3)cs2)CC1	MC4R ag barr 9.7!, CSC inhib 99 | MC4R barr conf 13 | MOR-DOR barr ag inactive
CCCc1nc2ccc(NC(=O)c3cccs3)cc2c(=O)n1Cc1ccc(Cl)cc1	none
C=CCOC(=O)C1=C(C)NC(SCC(=O)Nc2nccs2)=C(C#N)C1c1ccc(Cl)cc1 (centres undefined)	MC4R ag barr 11 | MC4R barr conf inactive | MOR-DOR barr ag inactive
Nc1c(Cl)c(Cl)nc(C(=O)OCC(=O)N2CCCC2=O)c1Cl	none (no result: Beta apoptosis)
COc1ccc2oc(C(=O)OCC(=O)Nc3ccccc3OC)c(C)c2c1	MC4R ag barr 14 | MC4R barr conf inactive | MOR-DOR barr ag inactive
CC(=O)c1cccc(NC(=O)CNC(=O)c2sc3ccccc3c2Cl)c1	MC4R ag barr 19 (no result: Beta apoptosis) | MC4R barr conf 24 | MOR-DOR barr ag 18
COc1ccccc1[C@]1(C)ON(c2ccccc2C(F)(F)F)C1=O	none (no result: TMEM16A inh)
Cc1nc(NCCC(C)C)c2nnn(Cc3ccccc3)c2n1	none
O=C(C[C@H]1C(=O)N(c2ccc(Br)cc2)C[C@@H]1Cc1ccccc1)Nc1ccccc1	none (no result: Beta apoptosis, TMEM16A act, TMEM16A inh, CSC inhib)
COc1ccc(NC(=O)COC(=O)CNS(=O)(=O)c2ccc(C)cc2)c(OC)c1	none (no result: Beta apoptosis, CSC inhib)
CC(C)Cc1ccc(-c2cc3nc(NCCOc4ccccc4)ccn3n2)cc1	none (no result: Beta apoptosis, TMEM16A act, TMEM16A inh, CSC inhib)
CCN(CC)CC(=O)Nc1cccc2c1C(=O)c1ccccc1C2=O	MC4R ag barr 11 | MC4R barr conf inactive | MOR-DOR barr ag inactive
O=C(Nc1nc(-c2ccc([N+](=O)[O-])cc2)cs1)c1c(F)cccc1F	MC4R ag barr 23.8 (no result: CSC inhib) | MC4R barr conf inactive | MOR-DOR barr ag inactive
Cc1ccc(C)c(N2CCN(S(=O)(=O)c3ccc4[nH]c(=O)ccc4c3)CC2)c1	MC4R ag barr 17 | MC4R barr conf inactive | MOR-DOR barr ag inactive
Cc1ccc(/C(N)=N/OC(=O)c2cccc(F)c2)cc1	none
Cc1cccc(C(=O)Nc2sc3c(c2C#N)CCCCC3)c1	MC4R ag barr 17 | MC4R barr conf inactive | MOR-DOR barr ag inactive
CCCCc1cc(=O)oc2cc(C)cc(OC(C)C(=O)NCc3cccnc3)c12 (centres undefined)	none
O=C(C1CCCN(S(=O)(=O)c2cccnc2)C1)N1CCN(c2ccccn2)CC1 (centres undefined)	none
CCN(CC)S(=O)(=O)c1ccc(C)c(NC(=O)COc2ccc(Cl)cc2Br)c1	MC4R ag barr 9.7 | MC4R barr conf 28.9 | MOR-DOR barr ag 39.9
CCc1ccc(OCC(O)CN2CCN(c3ccccc3)CC2)cc1 (centres undefined)	MC4R ag barr 11 (no result: Beta apoptosis, CSC inhib) | MC4R barr conf inactive | MOR-DOR barr ag inactive
Cc1ccc(Cc2c(-c3ccc(F)cc3)nc3cc(C)ccn23)cc1	none (no result: Beta apoptosis, TMEM16A act, TMEM16A inh, CSC inhib)
CC(=O)N1CCN(c2cc(N3CCCC3)c(F)cc2[N+](=O)[O-])CC1	none
COc1cc(/C=N/NC(=S)NC2CC3CC2C2C=CCC32)ccc1O (centres undefined)	MC4R ag barr 9.9, TMEM16A inh 100 | MC4R barr conf inactive | MOR-DOR barr ag inactive
C[C@H]1CN[C@H](CCO)/C1=C\c1ccccc1	none (no result: Beta apoptosis, TMEM16A act, TMEM16A inh, CSC inhib)
COc1ccc(-c2cc(NC(C)=O)c3ncc(-c4cccc(C(C)=O)c4)n3c2)cc1OC	MC4R ag barr 26 (no result: Beta apoptosis, TMEM16A act, TMEM16A inh, CSC inhib) | MC4R barr conf 27 | MOR-DOR barr ag inactive
Cc1ccc(CN2CCN(CCCn3cnc4c(OCc5ccccc5)ncnc43)CC2)cc1	none (no result: Beta apoptosis, TMEM16A act, TMEM16A inh, CSC inhib)
CCNC(=S)N/N=C/c1cc(Br)cc(Br)c1OC	MC4R ag barr 12 (no result: CSC inhib) | MC4R barr conf inactive | MOR-DOR barr ag inactive
Cc1ccc(OCc2nn3c(-c4ccco4)nnc3s2)cc1	none
CCOC(=O)c1c(C)[nH]c(C(=O)COC(=O)c2cc(C)oc2C)c1C	MC4R ag barr 19 (no result: TMEM16A inh) | MC4R barr conf 9.9 | MOR-DOR barr ag inactive
COc1ccc(C2(C)NC(=O)N(CC(=O)NC3CC3)C2=O)cc1 (centres undefined)	none (no result: TMEM16A inh)
CCCCC[C@H](O)/C=C/[C@H]1[C@H](O)CC(=O)[C@@H]1CCCCCCC(=O)O	none (no result: Beta apoptosis, MC4R ag barr, TMEM16A act, MC4R antag cAMP)
CCCn1c(SCC(=O)NC2CCCC2)nc2c1c(=O)n(C)c(=O)n2C	none
Cc1ccc(C(=O)CC(=O)COc2ccc(Cl)cc2C)cc1	none
O=C(O)c1ccc(/C=N/Nc2nnnn2-c2ccccc2)cc1	none
O=C(CCN1C(=O)/C(=C/c2cccs2)SC1=S)Nc1ccc(O)cc1	MC4R ag barr 11 (no result: Beta apoptosis) | MC4R barr conf inactive | MOR-DOR barr ag inactive
CC(=O)C1(O)C(C)CC2C3CC(F)C4(O)CC(O)CCC4(C)C3CCC21C (centres undefined)	none (no result: Beta apoptosis, TMEM16A inh, CSC inhib)
O=C(CNCCC1=CCCCC1)Nc1ccc(N2CCCCCC2)cc1	MC4R ag barr 13 (no result: Beta apoptosis) | MC4R barr conf 9.4 | MOR-DOR barr ag inactive
O=C(COc1ccccc1)Nc1nc2cc3c(cc2s1)OCCO3	MC4R ag barr 14 | MC4R barr conf inactive | MOR-DOR barr ag inactive
CCc1ccc(NC(=S)NC(=O)c2c(-c3ccccc3Cl)noc2C)cc1	none
COc1cc(-c2cc(NC(C)=O)c3ncc(-c4ccc(F)cc4)n3c2)cc(OC)c1OC	MC4R ag barr 12 (no result: Beta apoptosis, TMEM16A act, TMEM16A inh, CSC inhib) | MC4R barr conf 8.6 | MOR-DOR barr ag inactive
COc1ccc(-c2csc(NC(=O)c3nc(-c4ccccc4)oc3C)n2)cc1	MC4R ag barr 12 | MC4R barr conf inactive | MOR-DOR barr ag inactive

Assay outcomes as filed in PubChem BioAssay.
